From ChEMBL document CHEMBL5107937, “Synthesis and antitumour evaluation of indole-2-carboxamides against paediatric brain cancer cells” (RSC Med Chem, 2021)

Tests used:
[1] = system: KNS-42; experiment: Cytotoxicity against human KNS-42 cells assessed as reduction in cell viability incubated for 72 hrs by PrestoBlue reagent based cell viability assay; assay type: functional; settings: KNS-42, 72 h
In short: (§1)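 Viability screen run in triplicate. IC50 is the compound dose giving 50% inhibition of cell viability, taken as cytotoxicity.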

[2] = system: KNS-42; experiment: Antiproliferative activity against human KNS-42 cells assessed as cell growth inhibition incubated for 72 hrs by MTT assay; assay type: functional, cell-based; settings: KNS-42, 72 h
In short: (§2)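 Proliferation screen run in triplicate. IC50 is the compound dose giving 50% inhibition of cell proliferation.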

[3] = Cytotoxicity against human BT-12 cells assessed as reduction in cell viability incubated for 72 hrs by PrestoBlue reagent based cell viability assay; assay type: functional; settings: BT-12, 72 h; in short: as §1
[4] = Antiproliferative activity against human BT-12 cells assessed as cell growth inhibition incubated for 72 hrs by MTT assay; assay type: functional, cell-based; settings: BT-12, 72 h; in short: as §2
[5] = Cytotoxicity against human BT-16 cells assessed as reduction in cell viability incubated for 72 hrs by PrestoBlue reagent based cell viability assay; assay type: functional; settings: BT-16, 72 h; in short: as §1
[6] = Antiproliferative activity against human BT-16 cells assessed as cell growth inhibition incubated for 72 hrs by MTT assay; assay type: functional, cell-based; settings: BT-16, 72 h; in short: as §2
[7] = system: Daoy; experiment: Cytotoxicity against human Daoy cells assessed as reduction in cell viability incubated for 72 hrs by PrestoBlue reagent based cell viability assay; assay type: functional; in short: as §1
[8] = system: Daoy; experiment: Antiproliferative activity against human Daoy cells assessed as cell growth inhibition incubated for 72 hrs by MTT assay; assay type: functional, cell-based; in short: as §2
[9] = Cytotoxicity against human HFF-1 cells assessed as reduction in cell viability incubated for 72 hrs by PrestoBlue reagent based cell viability assay; assay type: toxicity; in short: as §1
[10] = Antiproliferative activity against human HFF-1 cells assessed as cell growth inhibition incubated for 72 hrs by MTT assay; assay type: toxicity, cell-based; in short: as §2
[11] = Octanol-water partition coefficient, logP of the compound; assay type: physicochemical
[12] = biological target: T1, Cannabinoid receptor 1 (Homo sapiens, UniProt P21554); experiment: Agonist activity at human CB1R expressed in mouse AtT20 cells at 10 uM by FLIPR membrane potential assay; assay type: functional, cell-based
T1 sequence (P21554 whole entry): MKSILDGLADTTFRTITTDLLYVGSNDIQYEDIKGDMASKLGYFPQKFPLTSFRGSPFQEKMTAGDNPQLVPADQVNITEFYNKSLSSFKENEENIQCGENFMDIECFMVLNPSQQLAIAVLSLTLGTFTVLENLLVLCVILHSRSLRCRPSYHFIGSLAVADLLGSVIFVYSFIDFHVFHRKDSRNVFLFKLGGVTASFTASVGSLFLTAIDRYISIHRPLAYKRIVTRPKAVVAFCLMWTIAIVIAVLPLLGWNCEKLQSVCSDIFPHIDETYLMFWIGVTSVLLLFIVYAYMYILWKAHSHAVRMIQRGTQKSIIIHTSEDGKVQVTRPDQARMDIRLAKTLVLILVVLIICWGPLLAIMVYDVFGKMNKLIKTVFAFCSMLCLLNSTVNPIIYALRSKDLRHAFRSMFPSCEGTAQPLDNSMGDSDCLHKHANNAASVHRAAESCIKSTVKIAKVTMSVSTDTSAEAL
In short: (§3)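 Agonist mode: AtT-20 cells stably transfected with human CB1R or human CB2R; membrane potential responses recorded.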

[13] = biological target: T2, Cannabinoid receptor 2 (Homo sapiens, UniProt P34972); experiment: Agonist activity at human CB2R expressed in mouse AtT20 cells at 10 uM by FLIPR membrane potential assay; assay type: functional, cell-based; in short: as §3
T2 sequence (P34972 whole entry): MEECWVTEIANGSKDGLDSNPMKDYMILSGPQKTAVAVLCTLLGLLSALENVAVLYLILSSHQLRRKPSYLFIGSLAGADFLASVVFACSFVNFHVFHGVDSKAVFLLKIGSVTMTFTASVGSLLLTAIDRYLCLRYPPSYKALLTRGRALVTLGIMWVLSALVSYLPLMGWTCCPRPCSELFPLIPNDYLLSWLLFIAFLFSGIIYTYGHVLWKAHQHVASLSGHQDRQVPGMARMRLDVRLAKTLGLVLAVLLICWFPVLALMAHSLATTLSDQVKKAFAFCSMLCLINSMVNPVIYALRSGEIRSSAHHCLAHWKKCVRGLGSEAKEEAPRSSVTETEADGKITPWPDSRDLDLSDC

[14] = biological target: T1, Cannabinoid receptor 1; experiment: Antagonist activity at human CB1R expressed in mouse AtT20 cells at 10 uM by FLIPR membrane potential assay; assay type: functional, cell-based
In short: (§4)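 AtT-20 cells stably carrying human CB1R or human CB2R were pre-incubated with compound or vehicle for 60 minutes. 500 nM CP 55940 was then added and membrane potential responses were recorded. IC50 is for inhibition of the agonist response.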

[15] = biological target: T2, Cannabinoid receptor 2; experiment: Antagonist activity at human CB2R expressed in mouse AtT20 cells at 10 uM by FLIPR membrane potential assay; assay type: functional, cell-based; in short: as §4
[16] = biological target: T1, Cannabinoid receptor 1; experiment: Antagonist activity at human CB1R expressed in mouse AtT20 cells by FLIPR membrane potential assay; assay type: functional, cell-based; in short: as §4
[17] = biological target: T2, Cannabinoid receptor 2; experiment: Antagonist activity at human CB2R expressed in mouse AtT20 cells by FLIPR membrane potential assay; assay type: functional, cell-based
In short: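 AtT-20 cells stably transfected with human CB2R; membrane potential response read out. Antagonist mode: cells pre-incubated with vehicle or compound for 60 min, then challenged with 500 nM CP 55940. IC50 derived from inhibition of the agonist response. Not active defined as <50% inhibition at 10 μM.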

## O=C(NC12CC3CC(CC(C3)C1)C2)c1cc(=O)c2ccc(Cl)c(Cl)c2[nH]1
[1]
  IC50: > 10 µM
[2]
  IC50: > 10 µM

## O=C(NC12CC3CC(CC(C3)C1)C2)c1cc(=O)c2c(Cl)cc(Cl)cc2[nH]1
[1]
  IC50: > 10 µM
[2]
  IC50: > 10 µM

## O=C(NC12CC3CC(CC(C3)C1)C2)c1cc2ccccc2n1CCCCO
[1]
  IC50: 4.75 µM
[2]
  IC50: > 10 µM

## O=C(NC12CC3CC(CC(C3)C1)C2)c1c[nH]c2cc(Cl)cc(Cl)c2c1=O
[1]
  IC50: > 10 µM
[2]
  IC50: 9.17 µM

## O=C(NC12CC3CC(CC(C3)C1)C2)c1cc(=O)c2cc(Cl)ccc2[nH]1
[1]
  IC50: > 10 µM
[2]
  IC50: 6.11 µM

## O=C(NCc1ccccc1)c1cc2c(F)cc(F)cc2[nH]1
[1]
  IC50: 8.25 µM
[2]
  IC50: 9.85 µM
[3]
  IC50: 0.89 µM
[4]
  IC50: 7.44 µM
[5]
  IC50: 1.81 µM
[6]
  IC50: 6.06 µM
[7]
  IC50: > 10 µM
[8]
  IC50: > 10 µM
[9]
  IC50 at 72 h: 119 µM
[10]
  IC50 at 72 h: 65 µM
[11]
  logP: 3.17
[12]
  Activity: < 50%
[13]
  Activity: < 50%
[14]
  inhibition: < 50%
[15]
  inhibition: < 50%

## O=C(NC12CC3CC(CC(C3)C1)C2)c1cc(=O)c2c(Cl)ccc(Cl)c2[nH]1
[1]
  IC50: > 10 µM
[2]
  IC50: > 10 µM

## O=C(NCCc1ccc2c(c1)OCO2)c1cc2c(F)cc(F)cc2[nH]1
[1]
  IC50: 2.34 µM
[2]
  IC50: 2.88 µM
[3]
  IC50: 6.08 µM
[4]
  IC50: 4.1 µM
[5]
  IC50: 2.72 µM
[6]
  IC50: 7.53 µM
[7]
  IC50: 3.65 µM
[8]
  IC50: 9.91 µM
[9]
  IC50 at 72 h: 81 µM
[10]
  IC50 at 72 h: 6.98 µM
[16]
  IC50: 0.373 µM
[11]
  logP: 3.02
[12]
  Activity: < 50%
[13]
  Activity: < 50%
[15]
  inhibition: < 50%

## CCCC(C)(C)c1ccc2c(c1)OC(C)(C)[C@@H]1CC=C(C)C[C@@H]21
[1]
  IC50: > 10 µM
[2]
  IC50: > 10 µM

## O=C(NCc1ccc2c(c1)OCO2)c1cc2c(F)cc(F)cc2[nH]1
[1]
  IC50: > 10 µM
[2]
  IC50: > 10 µM

## Cc1cccc(CNC(=O)c2cc3c(F)cc(F)cc3[nH]2)c1
[1]
  IC50: > 10 µM
[2]
  IC50: > 10 µM

## O=C(Cc1ccc(NC(=O)c2cc3c(F)cc(F)cc3[nH]2)cc1)NC12CC3CC(CC(C3)C1)C2
[1]
  IC50: > 10 µM
[2]
  IC50: 4.9 µM

## O=C(NC12CC3CC(CC(C3)C1)C2)c1n[nH]c2ccccc12
[1]
  IC50: > 10 µM
[2]
  IC50: > 10 µM

## O=C(NCc1ccc(F)cc1)c1cc2c(F)cc(F)cc2[nH]1
[1]
  IC50: 3.41 µM
[2]
  IC50: 4.34 µM
[3]
  IC50: 9.23 µM
[4]
  IC50: 8.87 µM
[5]
  IC50: 5.5 µM
[6]
  IC50: 9.79 µM
[7]
  IC50: 4.1 µM
[8]
  IC50: > 10 µM
[9]
  IC50 at 72 h: 281 µM
[10]
  IC50 at 72 h: 40 µM
[11]
  logP: 3.23
[12]
  Activity: < 50%
[13]
  Activity: < 50%
[14]
  inhibition: < 50%
[15]
  inhibition: < 50%

## O=C(NC12CC3CC(CC(C3)C1)C2)c1cc2ccccc2[nH]1
[1]
  IC50: 0.33 µM
[2]
  IC50: > 10 µM

## O=C(NC12CC3CC(CC(C3)C1)C2)c1ccc(NC(=O)c2cc3c(F)cc(F)cc3[nH]2)cc1
[1]
  IC50: > 10 µM
[2]
  IC50: > 10 µM

## O=C(NC12CC3CC(CC(C3)C1)C2)c1c[nH]c2cc(Br)ccc2c1=O
[1]
  IC50: > 10 µM
[2]
  IC50: > 10 µM

## O=C(c1cc2c(F)cc(F)cc2[nH]1)N1CCN(C(=O)C23CC4CC(CC(C4)C2)C3)CC1
[1]
  IC50: 5.04 µM
[2]
  IC50: 6.62 µM
[12]
  Activity: < 50%
[13]
  Activity: < 50%
[14]
  inhibition: < 50%
[15]
  inhibition: < 50%

## O=C(CC12CC3CC(CC(C3)C1)C2)Nc1nc2ccccc2[nH]1
[1]
  IC50: > 10 µM
[2]
  IC50: 6.46 µM

## O=C(CNC(=O)c1cc2c(F)cc(F)cc2[nH]1)NC12CC3CC(CC(C3)C1)C2
[1]
  IC50: > 10 µM
[2]
  IC50: > 10 µM

## COc1cccc(CNC(=O)c2cc3c(F)cc(F)cc3[nH]2)c1OC
[1]
  IC50: > 10 µM
[2]
  IC50: > 10 µM

## O=C(Nc1nc2ccccc2[nH]1)c1cc2c(F)cc(F)cc2[nH]1
[1]
  IC50: 4.49 µM
[2]
  IC50: 4.03 µM
[3]
  IC50: 7.65 µM
[4]
  IC50: 1.79 µM
[5]
  IC50: 1.37 µM
[6]
  IC50: 5.41 µM
[7]
  IC50: 1.02 µM
[8]
  IC50: 2.31 µM
[9]
  IC50 at 72 h: 115 µM
[10]
  IC50 at 72 h: 3.03 µM
[11]
  logP: 2.69
[12]
  Activity: < 50%
[13]
  Activity: < 50%
[14]
  inhibition: < 50%
[15]
  inhibition: < 50%

## O=C(NC12CC3CC(CC(C3)C1)C2)c1nc2ccccc2[nH]1
[1]
  IC50: > 10 µM
[2]
  IC50: > 10 µM

## O=C(NC12CC3CC(CC(C3)C1)C2)c1c[nH]c2c(Cl)c(Cl)ccc2c1=O
[1]
  IC50: > 10 µM
[2]
  IC50: 8.05 µM

## O=C(NC12CC3CC(CC(C3)C1)C2)c1c[nH]c2ccc(Cl)cc2c1=O
[1]
  IC50: > 10 µM
[2]
  IC50: > 10 µM

## O=C(NC12CC3CC(CC(C3)C1)C2)c1cc(=O)c2ccc(Br)cc2[nH]1
[1]
  IC50: > 10 µM
[2]
  IC50: > 10 µM

## O=C(NC12CC3CC(CC(C3)C1)C2)c1c[nH]c2c(Cl)ccc(Cl)c2c1=O
[1]
  IC50: 9.06 µM
[2]
  IC50: 2.92 µM
[3]
  IC50: 5.15 µM
[4]
  IC50: 3.59 µM
[5]
  IC50: 1.96 µM
[6]
  IC50: 4.88 µM
[7]
  IC50: 1.54 µM
[8]
  IC50: 4.71 µM
[9]
  IC50 at 72 h: 7.04 µM
[10]
  IC50 at 72 h: 3.85 µM
[17]
  IC50: 1.28 µM
[12]
  Activity: < 50%
[13]
  Activity: < 50%
[14]
  inhibition: < 50%

## Cc1c(C(=O)c2cccc3ccccc23)c2cccc3c2n1[C@@H](CN1CCOCC1)CO3
[1]
  IC50: 8.02 µM
[2]
  IC50: 8.07 µM
[3]
  IC50: 8.6 µM
[4]
  IC50: 9.32 µM
[5]
  IC50: 4.74 µM
[6]
  IC50: 4.57 µM
[7]
  IC50: > 10 µM
[8]
  IC50: 6.09 µM
[9]
  IC50 at 72 h: 0.023 µM
[10]
  IC50 at 72 h: 1.82 µM
[11]
  logP: 4.13

## O=C(Nc1nc2ccccc2[nH]1)C12CC3CC(CC(C3)C1)C2
[1]
  IC50: > 10 µM
[2]
  IC50: > 10 µM
